TRPC6 inh: mouse TRPC6 channel inhibitors, primary screen, cell-based, HEK293, membrane potential dye; B-score at 10 µM; Short transient receptor potential channel 6 (Mus musculus), Q61143; AID 2553, 2010; ACh-evoked depolarization; stronger effect = lower value; hit rate 1.1% among 310,000;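 active means B-score under library mean minus 3 SD, initial fluorescence not abnormally high, positive integrated signal ratio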;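 further: B-score derived from integrated fluorescence ratio over the kinetic read; more negative B-score means stronger inhibition of depolarization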
TRPC6 act: mouse TRPC6 channel activators, primary screen, cell-based, HEK293, membrane potential dye. HEK293-TRPC6 membrane potential dye fluorescence; stronger effect = higher value. B-score at 10 µM. hit rate 0.13% among 310,000;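 active means B-score of the integrated fluorescence ratio above library mean plus 3 SD, and starting fluorescence ratio within library mean plus 5 SD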;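 further: higher score means more depolarization so channel activation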
TRPC4 act: activators of mouse TRPC4 channel, primary screen, Fluo4 calcium, HEK293 TRPC4beta/mu-opioid cells. Short transient receptor potential channel 4 (Mus musculus), Q9QUQ5. B-score at 10 µM. Fluo4 calcium fluorescence; stronger effect = higher value. hit rate 0.49% among 310,000;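 active means B-score above 5 SD of library B-scores, and initial fluorescence ratio not above library mean plus 5 SD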;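 further: positive B-score marks a calcium rise read as TRPC4 activation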
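System: HEK293 cells stably co-expressing mouse TRPC4beta and mu-opioid receptor; Schedule: Fluo4 dye loading 45 min at room temperature, 110 s recording; Detection: Fluo4 fluorescence, kinetic; Evaluation: B-scored integrated calcium fluorescence ratio; Controls: buffer (low) and maximal DAMGO (high).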
TRPC4 potent: positive allosteric modulators of TRPC4, primary screen, cell-based, mouse TRPC4beta, HEK293 mu-opioid, Fluo-4 calcium | Short transient receptor potential channel 4 (Mus musculus), Q9QUQ5 | DAMGO EC20, Fluo-4 Ca2+ flux; stronger effect = higher value | B-score at 10 µM | hit rate 0.42% among 310,000 | AID 2227, 2009;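 active means B-score of calcium response area above 5 SD of library B-scores, with initial fluorescence ratio within 5 SD of library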
TRPC4 block: inhibitors of mouse TRPC4 channel, primary screen, Fluo4 calcium, HEK293 TRPC4beta/mu-opioid cells | hit rate 0.39% among 300,000 | Short transient receptor potential channel 4 (Mus musculus), Q9QUQ5 | B-score at 10 µM | AID 2247, 2010 | DAMGO-evoked Fluo4 calcium flux; stronger effect = lower value;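 active means B-score over 3 SD under the library average, no early fluorescence shift, positive overall ratio signal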
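Material: HEK293 cells with stable TRPC4beta plus mu-opioid receptor expression; probe or stimulus: DAMGO in two steps, submaximal then maximal; technique: Fluo4 calcium fluorescence by kinetic imaging, 5 s 1 Hz baseline; measure: integrated fluorescence ratio relative to baseline, converted to per-well B score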
HEK293 TRPC6 ctr: parental HEK293 membrane potential modulation, confirmation, counter-screen for TRPC6 modulator project, cell-based; AID 488924, 2010; shares compounds with TRPC6 inh; membrane potential signal change, % at 10 µM; membrane potential dye fluorescence; hit rate 51% among 2,400;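 active means membrane potential signal moves up or down beyond 5 SD from buffer-only wells, on both duplicate plates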
HEK293 MPD ctr 2: second counter-screen for TRPC6 modulators: effect in parental HEK293 cells; hit rate 14% among 2,400; shares compounds with TRPC6 inh; AID 488926; inhibition, % at 10 µM; membrane potential dye fluorescence; after compound, maximal acetylcholine stimulation;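 active means membrane potential signal drops by more than 5 SD from the mean control signal, in both duplicate plates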
TRPC4/MOR mod: TRPC4 modulation by TRPC6 hit compounds, confirmation, selectivity assay for TRPC6 modulator project, cell-based, HEK293 TRPC4/mu-opioid, membrane potential dye, mouse; shares compounds with TRPC6 inh; membrane potential fluorescence; percent change from control (negative = decrease, positive = increase), % at 10 µM; hit rate 69% among 2,400;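 active means membrane potential signal moved up or down beyond 5 SD of buffer control wells, in both duplicate plates, actives on both sides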
TRPC4/MOR inh 2: mouse TRPC4 off-target activity of TRPC6 modulators, second screen. inhibition, % at 10 µM. shares compounds with TRPC6 inh. hit rate 55% among 2,400. HEK293 TRPC4/mu-opioid, membrane potential dye fluorescence; stimulated with maximal-effect DAMGO;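 active means drop in membrane potential signal beyond 5 SD of the control wells in both duplicate plates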;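 further: TRPC4 counter screen for TRPC6 hits run under conditions tuned for TRPC6 not TRPC4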
TRPC6 block conf: mouse TRPC6 channel inhibitors, confirmation, HEK293 cells, membrane potential dye, duplicate; shares compounds with TRPC6 inh; ACh-evoked depolarization; inhibition, % at 10 µM; hit rate 43% among 3,300;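 active means fluorescence ratio falls more than 5 SD below the full-stimulation control mean, in both duplicate runs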;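 further: integrated fluorescence ratio of peak minus minimum over baseline after agonist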
TRPC6 act conf: mouse TRPC6 channel activators, confirmation, HEK293 cells, membrane potential dye, duplicate; HEK293-TRPC6 membrane potential dye fluorescence, FDSS; hit rate 11% among 2,800; activation, % at 10 µM; shares compounds with TRPC6 inh;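 active means ratio signal rise beyond 5 SD above unstimulated control wells' mean, seen in both duplicate runs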
Of the large screens only hits and unclear results are named; the others gave an inactive call (follow-up assays come after a bar, where shown). The list is not random: actives were taken first. Their share in the collection is about 2.3%.

C[n+]1ccc(/C=C/c2ccccc2O)c2ccccc21	TRPC6 inh -5.71 | HEK293 TRPC6 ctr -81.0% | HEK293 MPD ctr 2 inactive | TRPC4/MOR mod -15.5% | TRPC4/MOR inh 2 inactive | TRPC6 block conf 41.5% | TRPC6 act conf inactive
COc1cc(C2N(c3ccc(Cl)cc3)C(=O)C3CCCN32)cc(OC)c1OC (stereo not given)	none
Cc1cc(C)n(-c2nc(NCCN(C)C)c3c4c(sc3n2)COC(C)(C)C4)n1	TRPC6 inh -5.4 | HEK293 TRPC6 ctr inactive | HEK293 MPD ctr 2 inactive | TRPC4/MOR mod -13% | TRPC4/MOR inh 2 44% | TRPC6 block conf inactive | TRPC6 act conf inactive
CC1=CC(=C(C#N)c2nc3ccccc3s2)C=C(C)N1CC1CCCO1 (stereo not given)	TRPC6 inh -9.8 | HEK293 TRPC6 ctr 486% | HEK293 MPD ctr 2 inactive | TRPC4/MOR mod -92% | TRPC4/MOR inh 2 inactive | TRPC6 block conf inactive | TRPC6 act conf inactive
COc1ccc(OC)c(CNc2nc3ccccc3n2CCN2CCCCC2)c1	none
COC(=O)c1ccc(-c2noc(CN(Cc3nccn3C)C(C)C)n2)cc1	TRPC6 inh -5.1 | HEK293 TRPC6 ctr inactive | HEK293 MPD ctr 2 inactive | TRPC4/MOR mod inactive | TRPC4/MOR inh 2 inactive | TRPC6 block conf inactive | TRPC6 act conf inactive
Cc1c(C)n(C)c2ccc(C(=O)N3CCN(c4ccccc4)CC3)cc12	TRPC6 inh -7.2 | HEK293 TRPC6 ctr inactive | HEK293 MPD ctr 2 inactive | TRPC4/MOR mod inactive | TRPC4/MOR inh 2 inactive | TRPC6 block conf 40.5% | TRPC6 act conf inactive
Cc1ccc(-c2cc(C(=O)NCCCN3CCOCC3)c3ccccc3n2)cc1C	none
COc1ccccc1N1CC(O)=C(c2nc3ccccc3c(=O)[nH]2)C1=N	TRPC6 inh -5 | HEK293 TRPC6 ctr inactive | HEK293 MPD ctr 2 inactive | TRPC4/MOR mod 9.0% | TRPC4/MOR inh 2 inactive | TRPC6 block conf inactive
CCOc1ccc(NC(=S)NCc2ccco2)cc1	none

Assay outcomes as filed in PubChem.
